Activity calls are given as the source filed them. The rule behind the calls is not given here.
Tested on: not listed separately
Assay: Stability in mouse plasma assessed as parent compound remaining after 5 hrs
Type: ADME, cell-free
Conditions: read-out: Stability
In short: (§1)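 Human or mouse plasma incubation. Percent parent remaining at 5 h, average of three values.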

Structure (SMILES)	remaining at 5 h [%]
CC1CC(=O)NN=C1c1ccc(F)c(F)c1 (racemic)	96
CCN(CC)c1ccc(C2=NNC(=O)CC2C)cc1 (racemic)	96
C[C@@H]1CC(=O)NN=C1c1ccc(-c2cncnc2)cc1	108
CC1CC(=O)NN=C1c1ccc(N2CCOCC2)c(F)c1 (racemic)	101
C[C@@H]1CC(=O)NN=C1c1ccc(Cl)cc1	86
CC1CC(=O)NN=C1c1ccc(N2CCOCC2)cc1 (racemic)	105

Tested on: not listed separately
Assay: Microsomal stability in human liver microsomes assessed as parent compound remaining measured after 1 hr in presence of NADPH by UHPLC-MS analysis
Type: ADME, Microsome
Conditions: read-out: Stability
In short: (§2)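 Test compound incubated with human or mouse liver microsomes. Percent remaining at 1 h reported as the average of three values.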

Structure (SMILES)	remaining at 1 h [%]
CC1CC(=O)NN=C1c1ccc(F)c(F)c1 (racemic)	108
CCN(CC)c1ccc(C2=NNC(=O)CC2C)cc1 (racemic)	89
C[C@@H]1CC(=O)NN=C1c1ccc(-c2cncnc2)cc1	83
CC1CC(=O)NN=C1c1ccc(N2CCOCC2)c(F)c1 (racemic)	109
C[C@@H]1CC(=O)NN=C1c1ccc(Cl)cc1	81
CC1CC(=O)NN=C1c1ccc(N2CCOCC2)cc1 (racemic)	94

Tested on: not listed separately
Assay: Selectivity ratio, ratio of IC50 for human PDE3B to EC50 for cytotoxicity against human HeLa cells
Conditions: not given

Structure (SMILES)	Ratio IC50/EC50
C[C@@H]1CC(=O)NN=C1c1ccc(N2CCN(C)CC2)cc1	2.4
CC(=O)Nc1ccc(C2=NNC(=O)C[C@H]2C)cc1Cl	0.38
C[C@@H]1CC(=O)NN=C1c1ccc(Cl)c(Cl)c1	2.4
CC1CC(=O)NN=C1c1ccc(N2CCOCC2)cc1 (racemic)	2.4

Tested on: IMR-90
Assay: Cytotoxicity against human IMR-90 cells assessed as cell growth inhibition upto 10 uM measured after 48 hrs by […] reagent based assay
Type: functional
Conditions: not given
In short: (§3)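 Counterscreen viability assay in HCT116 colorectal cancer cells and IMR90 normal lung fibroblasts, run alongside DNMDP-sensitive lines.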

Structure (SMILES)	Activity
C[C@@H]1CC(=O)NN=C1c1ccc(-c2cncnc2)cc1	inactive
C[C@@H]1CC(=O)NN=C1c1ccc(F)c(F)c1	inactive
C[C@@H]1CC(=O)NN=C1c1ccc(C2CCCCC2)cc1	inactive
CC(=O)Nc1ccc(C2=NNC(=O)C[C@H]2C)cc1[N+](=O)[O-]	inactive
C[C@H]1CC(=O)NN=C1c1ccc(N2CCOCC2)c(F)c1	inactive
C[C@@H]1CC(=O)NN=C1c1ccc(Cl)cc1	inactive
CC1CC(=O)NN=C1c1ccc(N2CCOCC2)cc1 (racemic)	inactive
CCN1N=C(c2ccc(N(CC)CC)c([N+](=O)[O-])c2)C(C)CC1=O (racemic)	inactive

Tested on: SK-MEL3
Assay: Cytotoxicity against human SK-MEL3 cells assessed as cell growth inhibition upto 10 uM measured after 48 hrs by […] reagent based assay
Type: functional
Conditions: SK-MEL3, 48 h

Structure (SMILES)	EC50 [nM]
C[C@@H]1CC(=O)NN=C1c1ccc(N2CCN(C)CC2)cc1	684
CC(=O)Nc1ccc(C2=NNC(=O)C[C@H]2C)cc1Cl	31
C[C@@H]1CC(=O)NN=C1c1ccc(Cl)c(Cl)c1	5.6
CC(=O)Nc1ccc(C2=NNC(=O)C[C@H]2C)cc1[N+](=O)[O-]	4.2
C[C@@H]1CC(=O)NN=C1c1ccc(Cl)cc1	29
CC1CC(=O)NN=C1c1ccc(N2CCOCC2)cc1 (racemic)	11

Tested on: A549
Assay: Cytotoxicity against human A549 cells assessed as cell growth inhibition upto 10 uM measured after 3 days by […] reagent based assay
Conditions: time 72.0 hrs

Structure (SMILES)	Activity
C[C@H]1CC(=O)NN=C1c1ccc(F)c(F)c1	inactive
CC1(C)C(=O)NN=C1c1ccc(N2CCOCC2)cc1	inactive
CC(=O)Nc1ccc(C2=NNC(=O)C[C@H]2C)cc1	inactive
CCNc1ccc(C2=NNC(=O)C[C@H]2C)cc1	inactive
CCN(CC)c1ccc(C2=NNC(=O)C2(C)C)cc1	inactive
C[C@@H]1CC(=O)NN=C1c1ccc(N2CCN(C)CC2)cc1	inactive
CCCc1ccc(C2=NNC(=O)C[C@H]2C)cc1	inactive
CC1CC(=O)NN=C1c1ccc(F)c(F)c1 (racemic)	inactive
CC(=O)Nc1ccc(C2=NNC(=O)C[C@H]2C)cc1Cl	inactive
C[C@@H]1CC(=O)NN=C1c1ccc(Cl)c(Cl)c1	inactive
CCN(CC)c1ccc(C2=NNC(=O)CC2C)cc1 (racemic)	inactive
C[C@@H]1CC(=O)NN=C1c1ccc(-c2cncnc2)cc1	inactive
C[C@@H]1CC(=O)NN=C1c1ccc(F)c(F)c1	inactive
C[C@@H]1CC(=O)NN=C1c1ccc(C2CCCCC2)cc1	inactive
CC(=O)Nc1ccc(C2=NNC(=O)C[C@H]2C)cc1[N+](=O)[O-]	inactive
C[C@H]1CC(=O)NN=C1c1ccc(N2CCOCC2)c(F)c1	inactive
CC1CC(=O)NN=C1c1ccc(N2CCOCC2)c(F)c1 (racemic)	inactive
C[C@@H]1CC(=O)NN=C1c1ccc(Cl)cc1	inactive
CC1CC(=O)NN=C1c1ccc(N2CCOCC2)cc1 (racemic)	inactive
CCN1N=C(c2ccc(N(CC)CC)c([N+](=O)[O-])c2)C(C)CC1=O (racemic)	inactive

Tested on: HeLa
Assay: Cytotoxicity against human HeLa cells assessed as cell growth inhibition measured after 48 hrs by […] reagent based assay
Type: functional
Conditions: not given

Structure (SMILES)	EC50 [nM]
C[C@H]1CC(=O)NN=C1c1ccc(F)c(F)c1	> 1000
CC1(C)C(=O)NN=C1c1ccc(N2CCOCC2)cc1	> 1000
CC(=O)Nc1ccc(C2=NNC(=O)C[C@H]2C)cc1	> 1000
CCNc1ccc(C2=NNC(=O)C[C@H]2C)cc1	71
CCN(CC)c1ccc(C2=NNC(=O)C2(C)C)cc1	> 1000
C[C@@H]1CC(=O)NN=C1c1ccc(N2CCN(C)CC2)cc1	310
CCCc1ccc(C2=NNC(=O)C[C@H]2C)cc1	16
CC1CC(=O)NN=C1c1ccc(F)c(F)c1 (racemic)	64
CC(=O)Nc1ccc(C2=NNC(=O)C[C@H]2C)cc1Cl	24
C[C@@H]1CC(=O)NN=C1c1ccc(Cl)c(Cl)c1	4.5
CCN(CC)c1ccc(C2=NNC(=O)CC2C)cc1 (racemic)	8.8
C[C@@H]1CC(=O)NN=C1c1ccc(-c2cncnc2)cc1	13
C[C@@H]1CC(=O)NN=C1c1ccc(F)c(F)c1	22
C[C@@H]1CC(=O)NN=C1c1ccc(C2CCCCC2)cc1	7.7
CC(=O)Nc1ccc(C2=NNC(=O)C[C@H]2C)cc1[N+](=O)[O-]	4.9
C[C@H]1CC(=O)NN=C1c1ccc(N2CCOCC2)c(F)c1	> 1000
CC1CC(=O)NN=C1c1ccc(N2CCOCC2)c(F)c1 (racemic)	2.8
C[C@@H]1CC(=O)NN=C1c1ccc(Cl)cc1	33
CC1CC(=O)NN=C1c1ccc(N2CCOCC2)cc1 (racemic)	36
CCN1N=C(c2ccc(N(CC)CC)c([N+](=O)[O-])c2)C(C)CC1=O (racemic)	> 1000

Tested on: not listed separately
Assay: Plasma protein binding in human incubated for 5 hrs by UPLC-MS method
Type: ADME, cell-free
Conditions: read-out: PPB (converted)
In short: (§4)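 Plasma protein binding, human and mouse, reported as % bound, average of three values.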

Structure (SMILES)	fraction unbound at 5 h
CC1CC(=O)NN=C1c1ccc(F)c(F)c1 (racemic)	0.44
CCN(CC)c1ccc(C2=NNC(=O)CC2C)cc1 (racemic)	0.1
C[C@@H]1CC(=O)NN=C1c1ccc(-c2cncnc2)cc1	0.44
CC1CC(=O)NN=C1c1ccc(N2CCOCC2)c(F)c1 (racemic)	0.43
C[C@@H]1CC(=O)NN=C1c1ccc(Cl)cc1	0.13
CC1CC(=O)NN=C1c1ccc(N2CCOCC2)cc1 (racemic)	0.53

Tested on: not listed separately
Assay: Selectivity ratio, ratio of IC50 for human PDE3A to EC50 for cytotoxicity against human HeLa cells
Conditions: not given

Structure (SMILES)	Ratio IC50/EC50
C[C@@H]1CC(=O)NN=C1c1ccc(N2CCN(C)CC2)cc1	2.4
CC(=O)Nc1ccc(C2=NNC(=O)C[C@H]2C)cc1Cl	0.38
C[C@@H]1CC(=O)NN=C1c1ccc(Cl)c(Cl)c1	2.4
CC1CC(=O)NN=C1c1ccc(N2CCOCC2)cc1 (racemic)	2.4

Tested on: not listed separately
Assay: Plasma protein binding in mouse incubated for 5 hrs by UPLC-MS method
Type: ADME, cell-free
Conditions: read-out: PPB (converted)
In short: as §4

Structure (SMILES)	fraction unbound at 5 h
CC1CC(=O)NN=C1c1ccc(F)c(F)c1 (racemic)	0.48
CCN(CC)c1ccc(C2=NNC(=O)CC2C)cc1 (racemic)	0.1
C[C@@H]1CC(=O)NN=C1c1ccc(-c2cncnc2)cc1	0.46
CC1CC(=O)NN=C1c1ccc(N2CCOCC2)c(F)c1 (racemic)	0.45
C[C@@H]1CC(=O)NN=C1c1ccc(Cl)cc1	0.19
CC1CC(=O)NN=C1c1ccc(N2CCOCC2)cc1 (racemic)	0.58

Molecular target: cGMP-inhibited 3',5'-cyclic phosphodiesterase 3A (Homo sapiens, UniProt Q14432)
Sequence (Q14432 whole entry): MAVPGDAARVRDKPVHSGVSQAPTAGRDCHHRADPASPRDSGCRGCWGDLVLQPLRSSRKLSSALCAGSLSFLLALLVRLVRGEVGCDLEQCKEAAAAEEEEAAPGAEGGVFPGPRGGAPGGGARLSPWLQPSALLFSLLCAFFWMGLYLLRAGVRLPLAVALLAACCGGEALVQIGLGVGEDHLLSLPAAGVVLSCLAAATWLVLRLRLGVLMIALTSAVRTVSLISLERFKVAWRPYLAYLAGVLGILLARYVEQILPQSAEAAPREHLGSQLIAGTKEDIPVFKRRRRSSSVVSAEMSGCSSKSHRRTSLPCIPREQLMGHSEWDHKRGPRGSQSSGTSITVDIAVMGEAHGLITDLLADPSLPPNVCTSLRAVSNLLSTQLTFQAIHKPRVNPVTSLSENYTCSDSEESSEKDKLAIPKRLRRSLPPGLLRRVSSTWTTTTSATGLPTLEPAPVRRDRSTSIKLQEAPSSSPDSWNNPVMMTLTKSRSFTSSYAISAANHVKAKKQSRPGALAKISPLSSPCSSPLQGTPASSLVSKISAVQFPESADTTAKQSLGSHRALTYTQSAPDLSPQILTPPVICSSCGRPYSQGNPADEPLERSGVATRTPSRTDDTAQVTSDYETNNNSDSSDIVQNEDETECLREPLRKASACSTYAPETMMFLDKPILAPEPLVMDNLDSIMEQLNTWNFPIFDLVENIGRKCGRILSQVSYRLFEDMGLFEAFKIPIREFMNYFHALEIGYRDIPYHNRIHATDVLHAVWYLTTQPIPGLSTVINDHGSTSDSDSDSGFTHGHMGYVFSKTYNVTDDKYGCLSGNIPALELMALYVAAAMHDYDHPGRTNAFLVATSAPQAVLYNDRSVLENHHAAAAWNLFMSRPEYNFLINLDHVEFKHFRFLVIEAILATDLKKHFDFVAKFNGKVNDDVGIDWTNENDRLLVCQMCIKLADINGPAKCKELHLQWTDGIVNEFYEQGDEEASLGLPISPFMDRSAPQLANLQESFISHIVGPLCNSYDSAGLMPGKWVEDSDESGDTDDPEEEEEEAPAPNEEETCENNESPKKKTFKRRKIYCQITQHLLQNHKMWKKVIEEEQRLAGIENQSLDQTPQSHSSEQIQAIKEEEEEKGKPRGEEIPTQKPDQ
Assay: Inhibition of human N-terminal His-GST-tagged recombinant PDE3A (669-end residues) using fluorescent labelled cAMP as substrate
Conditions: not given

Structure (SMILES)	IC50 [nM]
CC(=O)Nc1ccc(C2=NNC(=O)C[C@H]2C)cc1	24
C[C@@H]1CC(=O)NN=C1c1ccc(N2CCN(C)CC2)cc1	2000
CC(=O)Nc1ccc(C2=NNC(=O)C[C@H]2C)cc1Cl	8
C[C@@H]1CC(=O)NN=C1c1ccc(Cl)c(Cl)c1	8
CC1CC(=O)NN=C1c1ccc(N2CCOCC2)cc1 (racemic)	120

Tested on: not listed separately
Assay: Stability in human plasma assessed as parent compound remaining after 5 hrs
Type: ADME, cell-free
Conditions: read-out: Stability
In short: as §1

Structure (SMILES)	remaining at 5 h [%]
CC1CC(=O)NN=C1c1ccc(F)c(F)c1 (racemic)	93
CCN(CC)c1ccc(C2=NNC(=O)CC2C)cc1 (racemic)	104
C[C@@H]1CC(=O)NN=C1c1ccc(-c2cncnc2)cc1	104
CC1CC(=O)NN=C1c1ccc(N2CCOCC2)c(F)c1 (racemic)	80
C[C@@H]1CC(=O)NN=C1c1ccc(Cl)cc1	93
CC1CC(=O)NN=C1c1ccc(N2CCOCC2)cc1 (racemic)	87

Tested on: HCT-116
Assay: Cytotoxicity against human HCT-116 cells assessed as cell growth inhibition upto 10 uM measured after 48 hrs by […] reagent based assay
Type: functional
Conditions: not given
In short: as §3

Structure (SMILES)	Activity
C[C@@H]1CC(=O)NN=C1c1ccc(-c2cncnc2)cc1	inactive
C[C@@H]1CC(=O)NN=C1c1ccc(F)c(F)c1	inactive
C[C@@H]1CC(=O)NN=C1c1ccc(C2CCCCC2)cc1	inactive
CC(=O)Nc1ccc(C2=NNC(=O)C[C@H]2C)cc1[N+](=O)[O-]	inactive
C[C@H]1CC(=O)NN=C1c1ccc(N2CCOCC2)c(F)c1	inactive
C[C@@H]1CC(=O)NN=C1c1ccc(Cl)cc1	inactive
CC1CC(=O)NN=C1c1ccc(N2CCOCC2)cc1 (racemic)	inactive
CCN1N=C(c2ccc(N(CC)CC)c([N+](=O)[O-])c2)C(C)CC1=O (racemic)	inactive

Tested on: not listed separately
Assay: Microsomal stability in mouse liver microsomes assessed as parent compound remaining at 1 uM measured after 1 hr in presence of NADPH by UHPLC-MS analysis
Type: ADME, Microsome
Conditions: read-out: Stability
In short: as §2

Structure (SMILES)	remaining at 1 h, 1 µM [%]
CC1CC(=O)NN=C1c1ccc(F)c(F)c1 (racemic)	82
CCN(CC)c1ccc(C2=NNC(=O)CC2C)cc1 (racemic)	26
C[C@@H]1CC(=O)NN=C1c1ccc(-c2cncnc2)cc1	105
CC1CC(=O)NN=C1c1ccc(N2CCOCC2)c(F)c1 (racemic)	102
C[C@@H]1CC(=O)NN=C1c1ccc(Cl)cc1	92
CC1CC(=O)NN=C1c1ccc(N2CCOCC2)cc1 (racemic)	99

Molecular target: cGMP-inhibited 3',5'-cyclic phosphodiesterase 3B (Homo sapiens, UniProt Q13370)
Sequence (Q13370 whole entry): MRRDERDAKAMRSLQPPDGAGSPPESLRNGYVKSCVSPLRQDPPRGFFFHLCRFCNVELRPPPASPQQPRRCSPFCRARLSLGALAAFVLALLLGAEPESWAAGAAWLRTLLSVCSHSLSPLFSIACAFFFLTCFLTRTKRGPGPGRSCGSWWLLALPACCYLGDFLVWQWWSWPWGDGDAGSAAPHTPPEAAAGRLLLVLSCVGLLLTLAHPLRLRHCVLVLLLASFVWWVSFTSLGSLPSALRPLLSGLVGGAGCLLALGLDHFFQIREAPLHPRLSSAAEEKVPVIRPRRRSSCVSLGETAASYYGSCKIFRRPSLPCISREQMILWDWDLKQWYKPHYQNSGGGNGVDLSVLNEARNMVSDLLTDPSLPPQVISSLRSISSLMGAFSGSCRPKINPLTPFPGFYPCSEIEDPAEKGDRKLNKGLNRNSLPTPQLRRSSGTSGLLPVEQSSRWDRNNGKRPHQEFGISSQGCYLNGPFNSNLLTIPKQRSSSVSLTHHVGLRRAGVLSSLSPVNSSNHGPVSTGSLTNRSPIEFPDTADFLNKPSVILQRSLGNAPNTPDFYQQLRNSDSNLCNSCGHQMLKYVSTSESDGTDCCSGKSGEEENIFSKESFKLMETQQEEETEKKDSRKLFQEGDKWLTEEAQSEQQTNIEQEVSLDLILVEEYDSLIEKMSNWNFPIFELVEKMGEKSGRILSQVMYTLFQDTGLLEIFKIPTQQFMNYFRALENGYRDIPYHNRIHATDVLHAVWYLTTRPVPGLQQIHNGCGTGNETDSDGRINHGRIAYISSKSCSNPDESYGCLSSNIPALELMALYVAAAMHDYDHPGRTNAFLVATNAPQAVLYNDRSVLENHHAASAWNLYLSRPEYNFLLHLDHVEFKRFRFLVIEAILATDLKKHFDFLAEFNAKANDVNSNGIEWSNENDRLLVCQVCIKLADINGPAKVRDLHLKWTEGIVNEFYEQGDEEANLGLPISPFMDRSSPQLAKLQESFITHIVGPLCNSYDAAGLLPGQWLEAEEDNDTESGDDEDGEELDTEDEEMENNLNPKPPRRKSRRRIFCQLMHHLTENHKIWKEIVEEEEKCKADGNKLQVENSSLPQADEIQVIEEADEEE
Assay: Inhibition of human recombinant PDE3B
Conditions: not given

Structure (SMILES)	IC50 [nM]
CC(=O)Nc1ccc(C2=NNC(=O)C[C@H]2C)cc1	16
C[C@@H]1CC(=O)NN=C1c1ccc(N2CCN(C)CC2)cc1	3500
CC(=O)Nc1ccc(C2=NNC(=O)C[C@H]2C)cc1Cl	10
C[C@@H]1CC(=O)NN=C1c1ccc(Cl)c(Cl)c1	14
CC1CC(=O)NN=C1c1ccc(N2CCOCC2)cc1 (racemic)	260

Source: ChEMBL document CHEMBL5260844, “Optimization of PDE3A Modulators for SLFN12-Dependent Cancer Cell Killing” (ACS Med Chem Lett, 2019)
